From ChEMBL document CHEMBL3352245, “Discovery of a series of aryl-N-(3-(alkylamino)-5-(trifluoromethyl)phenyl)benzamides as TRPA1 antagonists” (Bioorg Med Chem Lett, 2014)
pIC50: −log10 of the molar value. Converted amounts (≈) assume the structure as drawn.

Columns and labels:
[1] = Intrinsic clearance in human liver microsomes at 1 uM in presence of NADPH; format: ADME; conditions: read-out: CLH
Method in brief: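 Incubated with human liver microsomes at 1 mg/mL protein plus NADPH. Test compound at 1 μM.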

[2] = system: Plasma; experiment: Fraction unbound in human plasma at 10 uM by equilibrium dialysis method; format: ADME, cell-free
Method in brief: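 Test compound at 10 μM in human plasma. Binding is measured by equilibrium dialysis.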

[3] = molecular target: Transient receptor potential cation channel subfamily A member 1 (Homo sapiens, UniProt O75762); experiment: Antagonist activity at human TRPA1 expressed in HEK293-TREx cells assessed as change in calcium level by Fluo-4NW assay; format: cell-based
Method in brief: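 Human receptor; values are means of at least 2 experiments, with replicate error within 20% of value.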

[4] = Apparent permeability from apical to basolateral across human Caco2 cells at pH 7.4 at 10 uM by Transwell assay; format: ADME, cell-based; conditions: Caco-2, pH 7.4
Method in brief: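 Caco-2 monolayer in a Transwell format. Compound at 10 μM is applied apically and apical-to-basolateral apparent permeability is measured at pH 7.4.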

[5] = Thermodynamic solubility of the compound in buffer at pH 7.4 by HPLC/UV detection method; format: physicochemical; conditions: read-out: Therm_solubility
Method in brief: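 Thermodynamic solubility in pH 7.4 buffer. Dissolved compound is quantified by HPLC with UV detection.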

[6] = molecular target: CYP2D6 (Homo sapiens, UniProt P10635); experiment: Time-dependent inhibition of CYP2D6 in human liver microsomes at 10 uM by LC-MS/MS analysis; format: ADME
Method in brief: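 IC50-shift screen for time-dependent inhibition in human liver microsomes with test compound at 10 μM. The panel also covered 1A2, 2C9 and 3A4.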

[7] = molecular target: T1, Cytochrome P450 1A2 (Homo sapiens, UniProt P05177); experiment: Competitive inhibition of CYP1A2 in human liver microsomes by LC-MS/MS analysis; format: ADME
T1 sequence (P05177 whole entry): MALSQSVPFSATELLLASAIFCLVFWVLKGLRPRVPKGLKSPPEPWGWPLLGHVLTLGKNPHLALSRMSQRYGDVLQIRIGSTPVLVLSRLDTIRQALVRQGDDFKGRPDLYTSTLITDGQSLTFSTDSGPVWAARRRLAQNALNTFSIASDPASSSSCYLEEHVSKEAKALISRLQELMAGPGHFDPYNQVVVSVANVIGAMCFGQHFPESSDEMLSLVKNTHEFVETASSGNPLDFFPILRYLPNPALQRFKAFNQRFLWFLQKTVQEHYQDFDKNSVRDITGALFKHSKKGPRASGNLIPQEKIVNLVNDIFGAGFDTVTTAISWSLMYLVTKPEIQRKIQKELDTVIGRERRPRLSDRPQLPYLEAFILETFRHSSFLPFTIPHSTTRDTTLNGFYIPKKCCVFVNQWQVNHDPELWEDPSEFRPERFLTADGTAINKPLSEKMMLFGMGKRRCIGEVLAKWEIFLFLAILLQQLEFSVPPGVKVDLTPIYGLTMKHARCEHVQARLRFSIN
Method in brief: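 Competitive inhibition screen in human liver microsomes using standard probe substrates. Metabolites are detected by LC-MS/MS. The panel also covered 2C9, 2C19, 2D6 and 3A4.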

Sequence of Transient receptor potential cation channel subfamily A member 1 (O75762 whole entry): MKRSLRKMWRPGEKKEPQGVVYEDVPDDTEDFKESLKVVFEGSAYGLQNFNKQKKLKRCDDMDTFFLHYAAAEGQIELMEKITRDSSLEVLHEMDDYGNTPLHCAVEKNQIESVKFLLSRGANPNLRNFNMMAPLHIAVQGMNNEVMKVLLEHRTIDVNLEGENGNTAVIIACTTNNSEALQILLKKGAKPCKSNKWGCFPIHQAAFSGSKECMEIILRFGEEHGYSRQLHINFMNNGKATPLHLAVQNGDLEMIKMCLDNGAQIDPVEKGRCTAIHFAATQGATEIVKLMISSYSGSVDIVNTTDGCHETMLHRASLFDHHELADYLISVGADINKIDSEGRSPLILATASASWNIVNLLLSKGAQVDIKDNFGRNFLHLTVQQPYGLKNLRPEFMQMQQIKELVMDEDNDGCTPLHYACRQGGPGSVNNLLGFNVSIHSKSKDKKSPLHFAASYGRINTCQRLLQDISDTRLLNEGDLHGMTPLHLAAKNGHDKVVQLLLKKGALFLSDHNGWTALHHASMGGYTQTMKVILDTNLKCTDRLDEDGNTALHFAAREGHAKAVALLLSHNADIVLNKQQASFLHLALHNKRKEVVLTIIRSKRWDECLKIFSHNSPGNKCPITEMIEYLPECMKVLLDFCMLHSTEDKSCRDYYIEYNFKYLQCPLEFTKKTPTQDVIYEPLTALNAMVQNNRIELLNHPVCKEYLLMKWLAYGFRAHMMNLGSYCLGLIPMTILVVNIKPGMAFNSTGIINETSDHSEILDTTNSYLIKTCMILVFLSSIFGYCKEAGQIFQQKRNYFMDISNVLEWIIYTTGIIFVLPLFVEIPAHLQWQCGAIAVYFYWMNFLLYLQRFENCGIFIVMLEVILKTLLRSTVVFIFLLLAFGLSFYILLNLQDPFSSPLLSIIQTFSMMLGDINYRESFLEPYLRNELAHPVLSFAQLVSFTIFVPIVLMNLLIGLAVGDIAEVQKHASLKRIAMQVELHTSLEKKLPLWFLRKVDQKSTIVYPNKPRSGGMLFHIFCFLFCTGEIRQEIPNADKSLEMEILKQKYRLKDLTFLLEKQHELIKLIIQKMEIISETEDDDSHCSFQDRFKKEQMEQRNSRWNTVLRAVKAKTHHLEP
Sequence of CYP2D6 (P10635 whole entry): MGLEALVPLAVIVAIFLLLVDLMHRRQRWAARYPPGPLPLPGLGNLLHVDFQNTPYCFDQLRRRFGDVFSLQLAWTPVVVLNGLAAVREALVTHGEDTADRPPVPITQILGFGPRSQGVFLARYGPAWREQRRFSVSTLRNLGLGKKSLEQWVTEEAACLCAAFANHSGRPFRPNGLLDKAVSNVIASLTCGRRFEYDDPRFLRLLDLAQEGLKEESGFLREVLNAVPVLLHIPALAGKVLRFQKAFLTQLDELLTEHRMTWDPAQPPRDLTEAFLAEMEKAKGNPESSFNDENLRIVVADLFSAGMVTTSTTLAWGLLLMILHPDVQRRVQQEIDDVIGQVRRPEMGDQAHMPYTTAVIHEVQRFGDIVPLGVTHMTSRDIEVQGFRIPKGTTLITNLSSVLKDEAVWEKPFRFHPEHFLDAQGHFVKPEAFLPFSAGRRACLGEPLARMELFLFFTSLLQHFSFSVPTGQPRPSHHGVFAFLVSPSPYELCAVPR

Row | pIC50 [3] | Compound | also measured
1 | 7.04 | CC(C)Nc1cc(NC(=O)c2c(F)cccc2F)cc(C(F)(F)F)c1 | microsomal CLint at 1 µM [1]: 73 µL/min/mg; Fu [2]: < 1%; Papp A→B at 10 µM [4]: 6.9 ×10⁻⁶ cm/s; solubility thermodynamic [5]: 1 µM (≈ 0.358 µg/mL)
2 | 5.57 | O=C(Nc1cc(NCc2cccs2)cc(C(F)(F)F)c1)c1cccs1 | 
3 | 5.54 | O=C(Nc1cc(NCc2ccccc2)cc(C(F)(F)F)c1)c1cccs1 | 
4 | 5.41 | O=C(Nc1cc(NCCc2ccccc2)cc(C(F)(F)F)c1)c1cccs1 | 
5 | 5.64 | COC(=O)Nc1cc(NC(=O)c2cccs2)cc(C(F)(F)F)c1 | 
6 | < 4.49 | CCCN(CCC)c1cc(NC(=O)c2cccs2)cc(C(F)(F)F)c1 | 
7 | 5.89 | CC(C)C(C)Nc1cc(NC(=O)c2cccs2)cc(C(F)(F)F)c1 (stereo not given) | 
8 | 6.10 | CC(C)CNc1cc(NC(=O)c2cccs2)cc(C(F)(F)F)c1 | 
9 | 6.41 | CCCNc1cc(NC(=O)c2cccs2)cc(C(F)(F)F)c1 | 
10 | 6.54 | CC(C)Nc1cc(NC(=O)c2cccs2)cc(C(F)(F)F)c1 | 
11 | 6.70 | CCCNc1cc(NC(=O)c2ccccc2)cc(C(F)(F)F)c1 | microsomal CLint at 1 µM [1]: 154 µL/min/mg; Fu [2]: < 1%; inhibition at 10 µM [6]: 35%; pIC50 [7]: 6.85; Papp A→B at 10 µM [4]: 6.2 ×10⁻⁶ cm/s; solubility thermodynamic [5]: 8 µM (≈ 2.58 µg/mL)
12 | < 4.49 | CCCNc1cc(NC(=O)c2ccccn2)cc(C(F)(F)F)c1 | 
13 | 6.03 | CCCNc1cc(NC(=O)c2cccnc2)cc(C(F)(F)F)c1 | 
14 | 5.59 | CCCNc1cc(NC(=O)c2ccncc2)cc(C(F)(F)F)c1 | 
15 | 5.85 | CCCNc1cc(NC(=O)c2ccc(F)cc2)cc(C(F)(F)F)c1 | 
16 | 5.92 | CCCNc1cc(NC(=O)c2ccc(F)c(F)c2)cc(C(F)(F)F)c1 | 
17 | 6.96 | CCCNc1cc(NC(=O)c2c(F)cccc2F)cc(C(F)(F)F)c1 | microsomal CLint at 1 µM [1]: 96 µL/min/mg; Fu [2]: < 1%; pIC50 [7]: 5.82; Papp A→B at 10 µM [4]: 2.7 ×10⁻⁶ cm/s; solubility thermodynamic [5]: 7 µM (≈ 2.51 µg/mL)
18 | < 4.49 | CCCNc1cc(N)cc(C(F)(F)F)c1 | 
19 | 7.13 | CCNc1cc(NC(=O)c2c(F)cccc2F)cc(C(F)(F)F)c1 | microsomal CLint at 1 µM [1]: 115 µL/min/mg; Fu [2]: < 1%; solubility thermodynamic [5]: 5 µM (≈ 1.72 µg/mL)
20 | < 4.49 | CCCN(C)c1cc(NC(=O)c2c(F)cccc2F)cc(C(F)(F)F)c1 | 
21 | < 4.49 | CCCOc1cc(NC(=O)c2c(F)cccc2F)cc(C(F)(F)F)c1 | 
22 | 5.72 | CCCNc1cc(C)cc(NC(=O)c2c(F)cccc2F)c1 | 
